Experiments:
Kidney [1] = experiment: AUC in Swiss-Webster mouse kidney assessed per gram of tissue at 10 mg/kg, po after 24 hrs; format: ADME, organism-based; parameters: time < 24 hr, dose 10 mg/kg, route oral; settings: in vivo
Method in brief: (§1)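 Female Swiss-Webster mice (about 25 g) each got a single 10 mg/kg dose of the 14C-labeled (8-14C) ester (50 mCi/mmol) in 0.7% saline, by oral gavage or ip injection. Blood was taken at 1, 3, 6, 12 and 24 h, and liver, spleen, kidney, lung, heart and brain were excised, washed and weighed. Radioactivity was measured by scintillation counting as µM plasma equivalents or nmol/g tissue, mean of three per time point.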

Mus musculus [2] = experiment: Toxicity in transgenic mouse at 10 mg/kg, po assessed as morbidity after 7 days; format: organism-based; parameters: dose 10 mg/kg, route oral; settings: in vivo, 168 h
Lung [3] = experiment: Cmax in Swiss-Webster mouse lung assessed per gram of tissue at 10 mg/kg, ip after 24 hrs; format: ADME, organism-based; parameters: dose 10 mg/kg, route intraperitoneal; settings: in vivo; method in brief: as §1
[4] = Tmax in Swiss-Webster mouse liver at 10 mg/kg, ip after 24 hrs; format: ADME, organism-based; parameters: dose 10 mg/kg, route intraperitoneal; method in brief: as §1
Mus musculus [5] = experiment: Toxicity in transgenic mouse at 30 to 100 mg/kg, po assessed as mortality after 7 days; format: organism-based; parameters: dose 30-100 mg/kg, route oral; settings: in vivo, 168 h
[6] = Cmax in Swiss-Webster mouse plasma assessed per gram of tissue at 10 mg/kg, po after 24 hrs; format: ADME, organism-based; parameters: dose 10 mg/kg, route oral; method in brief: as §1
Spleen [7] = experiment: Cmax in Swiss-Webster mouse spleen assessed per gram of tissue at 10 mg/kg, po after 24 hrs; format: ADME, organism-based; parameters: dose 10 mg/kg, route oral; settings: in vivo; method in brief: as §1
[8] = Tmax in Swiss-Webster mouse lung at 10 mg/kg, ip after 24 hrs; format: ADME, organism-based; parameters: dose 10 mg/kg, route intraperitoneal
Method in brief: (§2)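 Female Swiss-Webster mice (about 25 g) got one 10 mg/kg dose of the 8-14C-labeled ester (50 mCi/mmol) in 0.7% saline, by oral gavage or intraperitoneal injection. Blood was taken at 1, 3, 6, 12 and 24 h. Liver, spleen, kidney, lung, heart and brain were excised, washed and weighed. Drug plus metabolites were measured by liquid scintillation as µM plasma equivalents or nmol/g tissue. Each time point is the mean of three replicates.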

Brain [9] = experiment: AUC in Swiss-Webster mouse brain assessed per gram of tissue at 10 mg/kg, po after 24 hrs; format: ADME, organism-based; parameters: time < 24 hr, dose 10 mg/kg, route oral; settings: in vivo; method in brief: as §1
Brain [10] = experiment: AUC in Swiss-Webster mouse brain assessed per gram of tissue at 10 mg/kg, ip after 24 hrs; format: ADME, organism-based; parameters: time < 24 hr, dose 10 mg/kg, route intraperitoneal; settings: in vivo; method in brief: as §1
[11] = Oral bioavailability in Swiss-Webster mouse at 10 mg/kg after 24 hrs; format: ADME, organism-based; settings: in vivo
Method in brief: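 Same single 10 mg/kg 14C-labeled dose (50 mCi/mmol, 0.7% saline) given to female Swiss-Webster mice orally or ip. Plasma sampled 1–24 h and counted by liquid scintillation. Relative oral bioavailability came from AUCs of drug plus metabolites, computed as printed: […].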

Kidney [12] = experiment: AUC in Swiss-Webster mouse kidney assessed per gram of tissue at 10 mg/kg, ip after 24 hrs; format: ADME, organism-based; parameters: time < 24 hr, dose 10 mg/kg, route intraperitoneal; settings: in vivo; method in brief: as §1
Liver [13] = experiment: AUC in Swiss-Webster mouse liver assessed per gram of tissue at 10 mg/kg, ip after 24 hrs; format: ADME, organism-based; parameters: time < 24 hr, dose 10 mg/kg, route intraperitoneal; settings: in vivo; method in brief: as §1
Hepatitis B virus [14] = experiment: Antiviral activity against HBV harboring RNA polymerase L180M/M204V mutant gene infected in human HuH7 cells assessed as decrease in viral transient transfection after 5 days; settings: Huh-7, 5 days
HepG2 [15] = experiment: Drug metabolism in human HepG2 cells assessed as HPMPApp uptake at 10 uM after 24 hrs; format: ADME, cell-based; settings: hepg2, 24 h
Method in brief: (§3)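 Nearly confluent HepG2 flasks got 14C-labeled drug (final 10 µM, 50 mCi/mmol) for 24 h. Cells were washed with cold PBS, lysed in water by two freeze-thaw cycles and sonication, then extracted with cold TCA (8% final) and centrifuged at 4°C. Supernatant was counted and analyzed by SAX ion-exchange HPLC, with metabolites assigned by retention versus reference standards.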

Liver [16] = experiment: AUC in Swiss-Webster mouse liver assessed per gram of tissue at 10 mg/kg, po after 24 hrs; format: ADME, organism-based; parameters: time < 24 hr, dose 10 mg/kg, route oral; settings: in vivo; method in brief: as §1
HepG2 [17] = experiment: Drug metabolism in human HepG2 cells assessed as unidentified metabolite uptake at 10 uM after 24 hrs; format: ADME, cell-based; settings: hepg2, 24 h; method in brief: as §3
Lung [18] = experiment: AUC in Swiss-Webster mouse lung assessed per gram of tissue at 10 mg/kg, po after 24 hrs; format: ADME, organism-based; parameters: time < 24 hr, dose 10 mg/kg, route oral; settings: in vivo; method in brief: as §1
Kidney [19] = experiment: Cmax in Swiss-Webster mouse kidney assessed per gram of tissue at 10 mg/kg, po after 24 hrs; format: ADME, organism-based; parameters: dose 10 mg/kg, route oral; settings: in vivo; method in brief: as §1
Hepatitis B virus [20] = experiment: Antiviral activity against HBV harboring RNA polymerase M204V mutant gene infected in human HuH7 cells assessed as decrease in viral transient transfection after 5 days; settings: Huh-7, 5 days
[21] = Tmax in Swiss-Webster mouse kidney at 10 mg/kg, ip after 24 hrs; format: ADME, organism-based; parameters: dose 10 mg/kg, route intraperitoneal; method in brief: as §1
HepG2 [22] = experiment: Drug metabolism in human HepG2 cells assessed as unidentified metabolite uptake at 10 uM after 48 hrs; format: ADME, cell-based; settings: hepg2, 48 h
[23] = Cytotoxicity against human HepG2(2.2.15) cells after 24 hrs by neutral red assay; format: cell-based
Method in brief: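 2.2.15 cells, RPMI 1640 with 2% FBS, dosed daily for nine consecutive days. Viability was read by neutral red uptake, absorbance of internalized dye at 510, 24 h after the last treatment, three cultures per concentration.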

Liver [24] = experiment: Cmax in Swiss-Webster mouse liver assessed per gram of tissue at 10 mg/kg, ip after 24 hrs; format: ADME, organism-based; parameters: dose 10 mg/kg, route intraperitoneal; settings: in vivo; method in brief: as §1
[25] = Tmax in Swiss-Webster mouse plasma at 10 mg/kg, ip after 24 hrs; format: ADME, organism-based; parameters: dose 10 mg/kg, route intraperitoneal; method in brief: as §2
[26] = Tmax in Swiss-Webster mouse brain at 10 mg/kg, po after 24 hrs; format: ADME, organism-based; parameters: dose 10 mg/kg, route oral; method in brief: as §1
Heart = experiment: AUC in Swiss-Webster mouse heart assessed per gram of tissue at 10 mg/kg, ip after 24 hrs; format: ADME, organism-based; parameters: time < 24 hr, dose 10 mg/kg, route intraperitoneal; settings: in vivo; method in brief: as §1
[27] = Tmax in Swiss-Webster mouse liver at 10 mg/kg, po after 24 hrs; format: ADME, organism-based; parameters: dose 10 mg/kg, route oral; method in brief: as §1
Hepatitis B virus [28] = experiment: Antiviral activity against HBV infected in transgenic mouse assessed as decrease in liver viral DNA level at 4 mg/kg, po administered daily for 14 days measured post last dose; format: functional
Method in brief: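 Homozygous male and female HBV transgenic mice (founder 1.3.32; 22.2 ± 2.8 g) received drug in distilled water by oral gavage, 0.1 ml/10 g, at 7 µmol/kg (4 mg/kg) daily for 14 days. About 0.1 g liver was lysed at necropsy, and DNA was extracted with phenol-chloroform. HBV DNA was measured by qPCR normalized to GAPDH, using duplicate CTs against a dilution standard curve, in relative units/µg cell DNA.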

HepG2 [29] = experiment: Drug metabolism in human HepG2 cells assessed as HPMPAp uptake at 10 uM after 48 hrs; format: ADME, cell-based; settings: hepg2, 48 h
Mus musculus [30] = experiment: Toxicity in transgenic mouse at 10 mg/kg, po assessed as mortality after 7 days; format: organism-based; parameters: dose 10 mg/kg, route oral; settings: in vivo, 168 h
[31] = Tmax in Swiss-Webster mouse heart at 10 mg/kg, po after 24 hrs; format: ADME, organism-based; parameters: dose 10 mg/kg, route oral; method in brief: as §1
Lung [32] = experiment: Cmax in Swiss-Webster mouse lung assessed per gram of tissue at 10 mg/kg, po after 24 hrs; format: ADME, organism-based; parameters: dose 10 mg/kg, route oral; settings: in vivo; method in brief: as §1
Spleen [33] = experiment: Cmax in Swiss-Webster mouse spleen assessed per gram of tissue at 10 mg/kg, ip after 24 hrs; format: ADME, organism-based; parameters: dose 10 mg/kg, route intraperitoneal; settings: in vivo; method in brief: as §1

Which AUC (Kidney [1]) does the source give for `CCCCCCCCCCCCCCCCOCCCOP(=O)(O)CO[C@H](CO)Cn1cnc2c(N)ncnc21` here?
Its AUC is 68.8 nmol·h/g.

And the Activity (Mus musculus [2])?
Its Activity is “Non-toxic”.

And the Cmax (Lung [3])?
The Cmax was 2.84 nmol/g.

And the Tmax [4]?
The Tmax was 1 h.

What about the Activity (Mus musculus [5]) of the same compound?
The Activity was “Toxic”.

What about the Cmax [6] of the same compound?
Its Cmax is 1110 nM.

And the Cmax (Spleen [7])?
Its Cmax is 0.22 nmol/g.

And the Tmax [8]?
Its Tmax is 1 h.

What about the AUC (Brain [9]) of the same compound?
Its AUC is 0.68 nmol·h/g.

And the AUC (Brain [10])?
Its AUC is 0.98 nmol·h/g.

What about the bioavailability [11] of the same compound?
The bioavailability was 64%.

What about the AUC (Kidney [12]) of the same compound?
The AUC was 195.7 nmol·h/g.

And the AUC (Liver [13])?
The AUC was 545.1 nmol·h/g.

And the EC50 (Hepatitis B virus [14])?
Its EC50 is 700 nM.

What about the EC90 (Hepatitis B virus [14]) of the same compound?
The EC90 was 2800 nM.

What about the Drug uptake (HepG2 [15]) of the same compound?
The Drug uptake was 888 pmol.

And the AUC (Liver [16])?
Its AUC is 222.2 nmol·h/g.

What about the Drug uptake (HepG2 [17]) of the same compound?
Its Drug uptake is 596 pmol.

And the AUC (Lung [18])?
The AUC was 12.8 nmol·h/g.

What about the Cmax (Kidney [19]) of the same compound?
The Cmax was 5.07 nmol/g.

And the EC50 (Hepatitis B virus [20])?
The EC50 was 900 nM.

What about the EC90 (Hepatitis B virus [20]) of the same compound?
The EC90 was 3.2 µM.

What about the Tmax [21] of the same compound?
Its Tmax is 1 h.

What about the Drug uptake (HepG2 [22]) of the same compound?
Its Drug uptake is 402 pmol.

And the CC50 at 24 h [23]?
Its CC50 at 24 h is over 300 µM.

And the Cmax (Liver [24])?
The Cmax was 131.5 nmol/g.

What about the Tmax [25] of the same compound?
The Tmax was 3 h.

What about the Tmax [26] of the same compound?
Its Tmax is 3 h.

And the AUC (Heart)?
Its AUC is 3.8 nmol·h/g.

What about the Tmax [27] of the same compound?
Its Tmax is 3 h.

What about the ED50 (Hepatitis B virus [28]; Hepatitis B virus, Liver, 336 h) of the same compound?
The ED50 was 0.096 µmol/kg.

And the ED90 (Hepatitis B virus [28]; dose 4 mg/kg)?
Its ED90 is 2.97 µmol/kg.

And the Drug uptake (HepG2 [29])?
Its Drug uptake is 344 pmol.

And the Activity (Mus musculus [30])?
The Activity was “Non-toxic”.

And the Tmax [31]?
The Tmax was 1 h.

And the Cmax (Lung [32])?
The Cmax was 2.89 nmol/g.

And the Cmax (Spleen [33])?
Its Cmax is 1.58 nmol/g.
